Experimental data: ChEMBL document CHEMBL3351225, “Design, synthesis, and structure-activity and structure-pharmacokinetic relationship studies of novel [6,6,5] tricyclic fused oxazolidinones leading to the discovery of a potent, selective, and orally bioavailable FXa inhibitor” (J Med Chem, 2014)

Tests used:
Cytochrome P450 2C8 = target: T1, Cytochrome P450 2C8 (Homo sapiens, UniProt P10632); assay: Inhibition of CYP2C8 (unknown origin); format: ADME
T1 sequence (P10632 whole entry): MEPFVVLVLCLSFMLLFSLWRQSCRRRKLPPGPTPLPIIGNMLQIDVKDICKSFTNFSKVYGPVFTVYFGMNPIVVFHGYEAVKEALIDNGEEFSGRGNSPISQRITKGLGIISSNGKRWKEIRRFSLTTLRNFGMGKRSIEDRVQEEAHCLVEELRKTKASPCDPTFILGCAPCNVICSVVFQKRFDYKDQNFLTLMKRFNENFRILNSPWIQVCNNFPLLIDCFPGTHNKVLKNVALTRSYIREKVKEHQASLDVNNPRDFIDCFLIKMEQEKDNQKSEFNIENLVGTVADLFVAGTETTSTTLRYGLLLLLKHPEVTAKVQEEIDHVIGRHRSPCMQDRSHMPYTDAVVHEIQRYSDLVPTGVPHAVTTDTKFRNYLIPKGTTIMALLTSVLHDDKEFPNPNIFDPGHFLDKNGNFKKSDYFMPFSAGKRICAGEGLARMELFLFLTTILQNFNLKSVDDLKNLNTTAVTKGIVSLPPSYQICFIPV

Rattus norvegicus [1] = assay: Toxicity in rat assessed as induction of organ coefficients changes at 100 mg/kg, po dosed once daily for 2 weeks; format: organism-based; set-up: dose 100 mg/kg, route oral; details: in vivo, 336 h
Outline: (§1)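 Subacute toxicity in rats: oral dosing once daily for 2 weeks at 50 mg/kg (medium) or 100 mg/kg (high). Behavior, body weight, food intake, organ coefficients and survival rate were monitored.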

Cytochrome P450 3A4 = Cytochrome P450 3A4 (Homo sapiens, UniProt P08684); assay: Inhibition of CYP3A4 (unknown origin); format: ADME
[2] = Oral bioavailability in Sprague-Dawley rat at 10 mg/kg; format: ADME, organism-based; details: in vivo
Outline: (§2)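 Male Sprague-Dawley rats, 200−220 g, four per group. Vehicle was 5% DMSO + 5% Tween-80 in 90% saline. The reference drug was given in 10% DMSO + 10% Tween-80 + 80% PEG400 (40% solution in saline). Serial retrobulbar vein samples were quantified by LC-MS. Parameters came from noncompartmental analysis of mean plasma concentrations.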

[3] = Elimination half life in Beagle dog at 1 mg/kg, po; format: ADME, organism-based, Canis lupus familiaris; set-up: dose 1 mg/kg, route oral; details: in vivo
Outline: (§3)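 Male dogs, three per group. Dosed orally at 1 mg/kg or by intravenous infusion at 0.5 mg/kg. Vehicle was 5% DMSO + 5% Tween-80 in 90% saline, or 10% DMSO + 10% Tween-80 + 80% PEG400 for the reference drug. Foreleg blood samples were quantified by LC-MS. Parameters came from noncompartmental analysis of mean plasma concentrations.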

[4] = Plasma clearance in Sprague-Dawley rat at 3 mg/kg, iv; format: ADME, organism-based; set-up: dose 3 mg/kg, route intravenous; outline: as §2
[5] = Plasma clearance in Beagle dog at 0.5 mg/kg, iv; format: ADME, organism-based, Canis lupus familiaris; set-up: dose 0.5 mg/kg, route intravenous; outline: as §3
Coagulation factor XI = Coagulation factor XI (Homo sapiens, UniProt P03951); assay: Inhibition of human factor 11a using S-2366 chromogenic substrate
Outline: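 Human enzyme and inhibitor were premixed and preincubated, then the chromogenic substrate was added. Substrate levels: 300 μM S-2765 (FXa, trypsin); 200 μM S-2366 (FIIa); 2 mM S-2366 (FVIIa, FXIa). pNA release was monitored continuously at 405 nm for 20 min at 37 °C. IC50 was obtained by nonlinear regression.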

Coagulation factor IX = Coagulation factor IX (Homo sapiens, UniProt P00740); assay: Inhibition of human factor 9a using CH3SO2-(D)CHG Gly-Arg-pNA, Biophen-CS51 chromogenic substrate
Rattus norvegicus [6] = assay: Toxicity in rat assessed as induction of behavioral changes at 50 mg/kg, po dosed once daily for 2 weeks; format: organism-based; set-up: dose 50 mg/kg, route oral; details: in vivo, 336 h; outline: as §1
Rattus norvegicus [7] = assay: Toxicity in rat assessed as induction of food intake changes at 100 mg/kg, po dosed once daily for 2 weeks; format: organism-based; set-up: dose 100 mg/kg, route oral; details: in vivo, 336 h; outline: as §1
Rattus norvegicus [8] = assay: Toxicity in rat assessed as induction of body weight changes at 50 mg/kg, po dosed once daily for 2 weeks; format: organism-based; set-up: dose 50 mg/kg, route oral; details: in vivo, 336 h; outline: as §1
[9] = Volume of distribution at steady state in Beagle dog at 0.5 mg/kg, iv; format: ADME, organism-based, Canis lupus familiaris; set-up: dose 0.5 mg/kg, route intravenous; details: in vivo, read-out: Vdss; outline: as §3
[10] = AUC (0 to infinity) in Sprague-Dawley rat at 3 mg/kg, iv; format: ADME, organism-based; set-up: time infinity, dose 3 mg/kg, route intravenous; details: plasma; outline: as §2
[11] = AUC (0 to infinity) in Sprague-Dawley rat at 10 mg/kg, po; format: ADME, organism-based; set-up: time infinity, dose 10 mg/kg, route oral; details: plasma; outline: as §2
[12] = Cmax in Beagle dog at 1 mg/kg, po; format: ADME, organism-based, Canis lupus familiaris; set-up: dose 1 mg/kg, route oral; details: in vivo; outline: as §3
Rattus norvegicus [13] = assay: Antithrombotic activity in rat model of arteriovenous shunt-induced thrombosis assessed as reduction in thrombus formation dosed orally 60 mins before shunt opening; details: po

Cytochrome P450 3A4, sequence (P08684 whole entry): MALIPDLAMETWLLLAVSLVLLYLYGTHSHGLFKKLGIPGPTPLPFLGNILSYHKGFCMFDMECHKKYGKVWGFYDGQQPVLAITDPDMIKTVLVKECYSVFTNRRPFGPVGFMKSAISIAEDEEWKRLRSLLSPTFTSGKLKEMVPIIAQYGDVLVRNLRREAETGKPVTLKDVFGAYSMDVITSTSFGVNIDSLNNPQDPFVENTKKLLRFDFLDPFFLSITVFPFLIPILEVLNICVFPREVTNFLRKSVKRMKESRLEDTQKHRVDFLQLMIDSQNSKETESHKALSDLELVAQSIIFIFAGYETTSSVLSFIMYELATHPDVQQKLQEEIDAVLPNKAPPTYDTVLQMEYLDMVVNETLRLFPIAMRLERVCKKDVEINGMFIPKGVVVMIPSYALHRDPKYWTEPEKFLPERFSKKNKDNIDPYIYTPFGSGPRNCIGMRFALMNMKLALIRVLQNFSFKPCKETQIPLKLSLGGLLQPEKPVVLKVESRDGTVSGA
Coagulation factor IX, sequence (P00740 47-191 limits assumed): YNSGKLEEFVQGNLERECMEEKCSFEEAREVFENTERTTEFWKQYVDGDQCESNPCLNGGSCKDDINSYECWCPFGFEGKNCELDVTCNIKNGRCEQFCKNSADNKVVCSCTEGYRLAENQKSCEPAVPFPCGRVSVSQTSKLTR
Coagulation factor IX, sequence (P00740 227-461 limits assumed): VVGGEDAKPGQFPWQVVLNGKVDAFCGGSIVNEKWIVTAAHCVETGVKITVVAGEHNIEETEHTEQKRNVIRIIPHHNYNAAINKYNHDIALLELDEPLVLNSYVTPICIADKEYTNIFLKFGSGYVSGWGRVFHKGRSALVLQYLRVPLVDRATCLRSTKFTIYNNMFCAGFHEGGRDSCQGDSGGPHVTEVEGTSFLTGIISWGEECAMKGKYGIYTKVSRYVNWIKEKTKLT
Coagulation factor XI, sequence (P03951 19-387 limits assumed): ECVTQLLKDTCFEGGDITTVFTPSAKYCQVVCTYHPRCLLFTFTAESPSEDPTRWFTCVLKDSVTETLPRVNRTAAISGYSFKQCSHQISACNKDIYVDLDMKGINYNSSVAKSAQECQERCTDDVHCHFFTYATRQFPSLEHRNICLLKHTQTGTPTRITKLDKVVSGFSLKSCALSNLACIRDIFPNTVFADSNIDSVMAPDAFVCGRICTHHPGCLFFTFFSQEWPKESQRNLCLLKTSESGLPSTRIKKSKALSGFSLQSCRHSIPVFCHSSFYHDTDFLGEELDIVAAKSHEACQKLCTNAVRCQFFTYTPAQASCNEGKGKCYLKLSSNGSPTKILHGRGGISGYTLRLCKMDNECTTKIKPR
Coagulation factor XI, sequence (P03951 388-625 limits assumed): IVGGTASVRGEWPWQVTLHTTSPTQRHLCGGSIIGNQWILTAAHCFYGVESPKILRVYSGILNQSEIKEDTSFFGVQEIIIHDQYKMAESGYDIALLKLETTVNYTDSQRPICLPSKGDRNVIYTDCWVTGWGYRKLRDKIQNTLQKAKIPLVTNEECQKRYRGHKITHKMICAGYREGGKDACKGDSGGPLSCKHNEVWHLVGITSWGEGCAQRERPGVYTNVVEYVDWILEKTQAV

O=C(NC[C@@H]1OC(=O)N2c3ccc(N4CCOCC4=O)cc3OC[C@@H]12)c1ccc(Cl)s1
IC50 (Cytochrome P450 2C8): 99.7 µM
Activity (Rattus norvegicus [1]): Non-toxic
IC50 (Cytochrome P450 3A4): 85.1 µM
bioavailability [2]: 63.7%
half-life [3]: 2 h
clearance [4]: 3.35 mL/min/kg
clearance [5]: 6.67 mL/min/kg
IC50 (Coagulation factor XI): > 100 µM
IC50 (Coagulation factor IX): > 100 µM
Activity (Rattus norvegicus [6]): Non-toxic
Activity (Rattus norvegicus [7]): Non-toxic
Activity (Rattus norvegicus [8]): Non-toxic
Vd [9]: 1.7 L/kg
AUC(0-inf) [10]: 15300 ng·h/mL
AUC(0-inf) [11]: 33000 ng·h/mL
Cmax [12]: 530 ng/mL
ED50 (Rattus norvegicus [13]): 5.28 mg/kg
